Screening data deposited in PubChem by Broad Institute.
FN deposit inh: inhibitors of fibronectin matrix deposition, primary screen, AH1F cells, Alexa488-fibronectin fluorescence, plate reader. AH1F fibroblasts, overnight. inhibition, % at 12.6 µM. 350,000 tested, 0.086% active;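 active means mean inhibition across replicates of 30% or more, regardless of how many single replicates reach that level; inconclusive means mean under 30% yet at least half of replicates reach 30%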
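Assay system: AH1F fibroblasts assembling fluorescent fibronectin matrix; Amount: 10000 AH1F cells per well; Buffer or medium: DMEM, 2% serum; Probe or stimulus: Alexa488-fibronectin, 24 nM final in well; Doses: single compound dose, delivered by pin transfer; Incubation: 1 h adhesion, overnight exposure; Measured by: fluorescence 485/525 nm; Read-out: fibronectin deposition inhibition.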
PGC1a acetyl inh: inhibitors of PGC1a acetylation signal, primary screen, cell-based, U2OS, AlphaScreen, inhibitor mode; 350,000 tested, 0.17% active; AlphaScreen anti-acetyl-lysine; with virally co-expressed GCN5 acetyltransferase; inhibition, % at 15.6 µM;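 active means every replicate shows inhibition of at least 40%; inconclusive means mean inhibition at least 40% but some replicate below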
Cneo AK release: Cryptococcus neoformans cell lysis inducers, primary screen, AK release luminescence, single concentration | lysis activity, % at 15 µM | 360,000 tested, 0.2% active | C. neoformans lysis, adenylate kinase release luminescence, 4 h; normalised: neutral wells 0, clomiphene wells 100;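 active means mean lysis activity across replicates of at least 80%, whatever share of replicates individually reach that level; inactive means mean lysis activity below 80%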
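Material – Cryptococcus neoformans yeast cells · Quantity – 5 × 10^6 yeast cells/mL · Buffer or medium – YPD medium · Compound – single dose · Timing – 4 h static compound exposure, 37 °C, read 1 h post-reagent · Signal – adenylate kinase release luminescence · Read-out basis – lysis from increased AK signal · Benchmarks – Clomiphene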
XiGFP reactiv: activators of inactive X chromosome reactivation, primary screen, imaging, XiGFP fibroblasts, GFP high-content imaging, set 2; 360,000 tested, 0.055% active; XiGFP mouse fibroblasts, % GFP-positive cells imaging, 3 d; cells co-treated with 5-aza-dC sensitizer; scaled so ellipticine positive control = 100%; activation, % at 7.58 µM;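 active means mean normalized replicate activation at least 10% and every replicate at or above 10%; inconclusive means only one of the two criteria met; inactive means mean below 10% and not all replicates reach 10%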
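Material: SV40-immortalized XiGFP fibroblast cells, line 68-5-11 | Buffer or medium: DMEM containing 5-aza-dC | Dosing: One concentration, pinned | Times: 3 d treatment, 15 min room-temperature fixation | Controls: Ellipticine 6 µM positive control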
DENV2 CPE: inhibitors of DENV2 cytopathic effect, primary screen, cell-based, plate reader, single concentration; DENV2-infected cells, cytopathic effect rescue; CPE inhibition, % at 9.99 µM; 350,000 tested, 1.7% active; in the data active means CPE inhibition above about 20%, passing the limit was not always enough; inconclusive means no clear call, values can overlap the other calls; tested in BHK-21 cells
CFTR F508del cor: F508del CFTR correction, initial screen, CFBE line, single point; CFBE cells, YFP halide quenching; stimulated with forskolin plus potentiator P3; % fluorescence drop versus neutral controls; activity (quench increase), % at 7.58 µM; 350,000 tested, 0.36% active;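 active means mean added fluorescence quench of at least 8% versus neutral control, with both replicates also reaching 8%; inconclusive means only one of the mean or replicate conditions met; inactive means mean below 8% and not both replicates reaching 8%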;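 further: cells transiently co-express mutant CFTR-F508del with the halide-sensitive YFP; corrector assay measuring rescue of mutant channel to the surface after 24 h compound exposure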
Of the large screens only hits and unclear results are named; the others gave an inactive call. Shown are actives, neighbours in structure and some others; about 1.9% of the full set was active somewhere.

CC1CCCC=CC2CC(OC(=O)CN(C)C)CC2C(O)C=CC(=O)O1 (stereo not drawn)	PGC1a acetyl inh 67 (no result: Cneo AK release)
CN(c1cccnc1)c1ccc(NC(=O)Cc2cn(Cc3ccccc3)c3ccccc23)cc1Br	none (no result: PGC1a acetyl inh, Cneo AK release)
CO[C@H]1CN(C)C(=O)c2cc(NC(=O)Nc3cccc(F)c3)ccc2OC[C@H](C)N(C(=O)C2CC2)C[C@H]1C	none (no result: DENV2 CPE)
CNC(=O)C[C@H]1CC[C@@H]2[C@H](COC[C@@H](O)CN2C(=O)Nc2ccc3c(c2)OCO3)O1	DENV2 CPE 102.3
CCCC#Cc1cnc2c(c1)C(=O)N([C@H](C)CO)C[C@H](C)[C@@H](CN(C)CCC)O2	none (no result: FN deposit inh)
COCCNC(=O)[C@H]1[C@H](CO)[C@H]2Cn3c(ccc(C4=CCCCC4)c3=O)[C@@H]1N2C(=O)C1CC1	none (no result: FN deposit inh, PGC1a acetyl inh)
COc1ccccc1-c1ccc([C@H]2[C@@H](CO)N3CCCCN(C(=O)c4ccncc4)C[C@H]23)cc1	none (no result: FN deposit inh)
CCNC(=O)C1(C)CCN(C(=O)c2cc(F)ccc2C)C1 (stereo not drawn)	CFTR F508del cor 16 (no result: FN deposit inh)
COC(=O)C[C@H]1C[C@H]2c3cc(NC(=O)C4CCOCC4)ccc3O[C@H]2[C@H](CO)O1	DENV2 CPE 46
CNC[C@@H]1Oc2ccc(NS(=O)(=O)c3ccc(C)cc3)cc2C(=O)N([C@H](C)CO)C[C@@H]1C	none (no result: FN deposit inh)
Oc1cccc2cc(Nc3ccccc3)cnc12	CFTR F508del cor 10.0 (no result: DENV2 CPE)
C[C@@H]1CN([C@@H](C)CO)S(=O)(=O)c2ccc(C#CC3CC3)cc2O[C@H]1CN(C)CC1CCOCC1	Cneo AK release 87
COc1cc2cc(CCO)oc(=O)c2cc1OC	DENV2 CPE 89.0
CCN1C[C@@H]2[C@@H]3C(=O)N(Cc4ccccc4)C(=O)[C@@H]3[C@](Cc3ccccc3)(C1=O)N2C(=O)c1ccc(Br)cc1	DENV2 CPE 68
CCCC(=O)N1CC2(CCN(C(=O)Nc3cccc(F)c3)CC2)c2c(n(C)c3cc(OC)ccc23)[C@H]1CO	none (no result: FN deposit inh, Cneo AK release)
C[C@@H]1CN([C@H](C)CO)C(=O)c2cc(-c3cccc(F)c3)cnc2O[C@H]1CN(C)Cc1ccccc1	Cneo AK release 116.3
Cc1ccc(NC2CNC(=O)NC2=O)cc1C (stereo not drawn)	none
C[C@H]1CN([C@@H](C)CO)C(=O)Cc2cc(NS(=O)(=O)c3ccccc3)ccc2O[C@@H]1CN(C)C(=O)Nc1ccccc1	DENV2 CPE 23 (no result: FN deposit inh)
CCCN1C[C@@H](C)[C@@H](OC)CN(C)C(=O)c2cc(NC(=O)C3CCOCC3)ccc2OC[C@H]1C	DENV2 CPE 26.2
COc1ccc2c3c(n(C)c2c1)[C@@H](CO)N(Cc1cccnc1)CC31CCN(Cc2cccnc2)CC1	none (no result: FN deposit inh, PGC1a acetyl inh, Cneo AK release, DENV2 CPE, CFTR F508del cor)
CC(C)NC(=O)Nc1ccc2c(c1)C(=O)N([C@H](C)CO)C[C@@H](C)[C@@H](CN(C)S(=O)(=O)c1ccccc1)OCCCC[C@H](C)O2	none
CN1c2ccc(Br)cc2[C@@H]2[C@@H](CCN2C(=O)C2CCC2)[C@H]1CO	none (no result: Cneo AK release)
CCCNC(=O)N1C[C@H](O)COC[C@H]2O[C@H](CC(=O)N3CCN(C)CC3)CC[C@@H]21	Cneo AK release 118
C[C@H](NC(=O)C[C@@H]1C[C@H]2c3cc(NC(=O)NC4CCCC4)ccc3O[C@H]2[C@H](CO)O1)c1ccccc1	DENV2 CPE 26.8
CCCC(=O)N1CCC2(CC1)CN(C(=O)C1CCCCC1)[C@H](CO)c1[nH]c3cc(OC)ccc3c12	none (no result: FN deposit inh, Cneo AK release)
O=C(C[C@H]1C/C=C\CC[C@H](Cc2ccc(F)cc2)C(=O)O[C@@H](c2ccccc2)CNC1=O)N[C@H](CO)Cc1ccccc1	DENV2 CPE 86 (no result: PGC1a acetyl inh)
CC1(C)CC(=O)C=C(c2ccc(COC(=O)C(c3ccccc3)c3ccccc3)cc2)C1=O	DENV2 CPE 54 (no result: FN deposit inh)
C/C=C/c1cnc2c(c1)C(=O)N([C@H](C)CO)C[C@@H](C)[C@@H](CN(C)S(=O)(=O)c1ccccc1)O2	none
C[C@H]1CN([C@@H](C)CO)S(=O)(=O)c2ccc(-c3ccncc3)cc2O[C@@H]1CN(C)C(=O)c1ccc2c(c1)OCO2	DENV2 CPE 26 (no result: FN deposit inh)
Cc1noc(C)c1NC(=O)Nc1ccc2c(c1)C(=O)N(C)[C@@H]1CC[C@@H](CC(=O)NCc3ccc(Cl)cc3)O[C@H]1CO2	none (no result: PGC1a acetyl inh, CFTR F508del cor)
C[C@H]1CN([C@@H](C)CO)C(=O)c2cc(NS(=O)(=O)c3cccs3)ccc2O[C@H]1CN(C)S(=O)(=O)c1ccc(F)cc1	none (no result: FN deposit inh)
CN(C)c1ccc(/C=N/N2CCN(Cc3ccccc3Cl)CC2)cc1	DENV2 CPE 55.1
O=C(Nc1ccccc1)N1CCCCN2[C@H](CO)[C@H](c3ccc(-c4ccncc4)cc3)[C@H]2C1	DENV2 CPE 38 (no result: FN deposit inh)
CO[C@@H]1CN(C)C(=O)c2ccc(NC(=O)c3ccc4c(c3)OCO4)cc2OC[C@@H](C)N(CCC(F)(F)F)C[C@H]1C	none
O=C(O)C1OC(Oc2cc3oc(-c4ccccc4)cc(=O)c3c(O)c2O)C(O)C(O)C1O (stereo not drawn)	DENV2 CPE inconclusive
CN1C(=O)c2cc(NC(=O)c3cnccn3)ccc2OC[C@@H]2O[C@@H](CC(=O)NCC3CCCCC3)CC[C@H]21	DENV2 CPE 30.0 (no result: PGC1a acetyl inh, CFTR F508del cor)
COC(=O)c1cn(CC(=O)N2CCN(c3ccccc3)CC2)nn1	none (no result: FN deposit inh, XiGFP reactiv)
CCNC(=O)Nc1ccc2c(c1)C(=O)N(C)[C@H]1CC[C@@H](CC(=O)N[C@H](C)c3ccccc3)O[C@H]1CO2	none (no result: PGC1a acetyl inh, CFTR F508del cor)
CCOC(=O)[C@@H]1[C@H]2COc3ccc(Br)cc3[C@@H]2N2C(=O)N(c3cccc(F)c3)C(=O)[C@@]12C	DENV2 CPE 93.3 (no result: PGC1a acetyl inh)
COc1ccc2c3c([nH]c2c1)[C@H](CO)N(C(=O)CN(C)C)CC31CN(Cc2ccccc2Cl)C1	DENV2 CPE 33 (no result: FN deposit inh, Cneo AK release)
O=S(=O)(c1ccc(F)cc1)N1CC[C@@H]2[C@H](CO)Nc3ccc(Br)cc3[C@@H]21	none (no result: DENV2 CPE)
COc1ccc(CN(C)C[C@@H]2Oc3ccc(NS(=O)(=O)c4ccc(F)cc4)cc3CC(=O)N([C@H](C)CO)C[C@@H]2C)cc1	DENV2 CPE 23
CCO[C@@H]1OC(C(=O)NCc2nc3ccccc3[nH]2)=C[C@H](c2coc3ccccc3c2=O)[C@H]1CCCO	DENV2 CPE 50
C[C@@H]1CCCCO[C@H](CN(C)S(=O)(=O)c2ccccc2)[C@@H](C)CN([C@H](C)CO)C(=O)c2cc(NC(=O)Nc3ccc4c(c3)OCO4)ccc2O1	DENV2 CPE 91
COc1ccc(S(=O)(=O)Nc2ccc3c(c2)C(=O)N([C@H](C)CO)C[C@@H](C)[C@@H](CN(C)Cc2ccc(Oc4ccccc4)cc2)O3)cc1	DENV2 CPE inconclusive (no result: FN deposit inh)
Nc1ccccc1C#Cc1ccccc1	DENV2 CPE 110 (no result: PGC1a acetyl inh)
CN(Cc1nc(CCc2ccccc2)no1)Cc1cccs1	XiGFP reactiv 40
CCCNC(=O)Nc1ccc2c(c1)C(=O)N(C)C[C@@H](OC)[C@H](C)CN(C)[C@@H](C)CO2	none
O=C(OCc1cnc(Cl)s1)c1cccs1	PGC1a acetyl inh 94 (no result: FN deposit inh)
C[C@H](CO)N1C[C@H](C)[C@@H](CN(C)CC2CC2)Oc2cc(-c3cncnc3)ccc2S1(=O)=O	none (no result: FN deposit inh)
